# UHRF1 binding: human UHRF1 methylated DNA binding inhibitors. Q96T88. UHRF1 binding to methylated oligo, TR-FRET. inhibition, % at 4.4 µM. 370,000 tested, 0.75% active. AID 687016;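 also: UHRF1 SRA domain binding a hemimethylated CpG hairpin DNA probe; 0% = median of test compound wells and 100% = reference inhibitor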
# TDP2 absorb: blocks human TDP2 phosphodiesterase activity; recombinant TDP2, T5PNP hydrolysis, p-nitrophenol absorbance 415 nm; O95551; 370,000 tested, 0.34% active; inhibition, % at 12.8 µM;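 active = inhibition above the mean of all tested compounds plus 3 SD, set per campaign, cut at about 25% in these data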;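 also: 0% = DMSO with enzyme and 100% = buffer with substrate but no TDP2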
#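 Assay system: recombinant human TDP2 / Reagent: T5PNP substrate at 5 mM, a TopII-DNA adduct mimic / Measured by: epi absorbance from released p-nitrophenol / Evaluation: % inhibition relative to enzyme-containing and enzyme-free wells / Control set: enzyme-free and DMSO wells / Replicates: each compound tested once, singlicate / Schedule: enzyme reaction with compound for 2 h at 37 °C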
# LEDGF integ inh: blocks HIV-1 LEDGF/p75-dependent DNA integration. TR-FRET IN-LEDGF/p75 DNA integration, Eu/Cy5. inhibition, % at 3.7 µM. 370,000 tested, 0.64% active;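 active = inhibition above the screen-wide mean plus 3 SD, cut at about 13% in these data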;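 also: signal is the Cy5 over europium emission ratio at 671 and 618 nm; 0% = plate median of compound wells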
# MBD2 inh: inhibitors of human MBD2 binding to methylated oligonucleotide; AID 686964; inhibition, % at 4.4 µM; TR-FRET; 370,000 tested, 0.31% active; Q9UBB5; in the data active = inhibition above about 13%
# Target sequence (Q9UBB5 whole entry, looked up): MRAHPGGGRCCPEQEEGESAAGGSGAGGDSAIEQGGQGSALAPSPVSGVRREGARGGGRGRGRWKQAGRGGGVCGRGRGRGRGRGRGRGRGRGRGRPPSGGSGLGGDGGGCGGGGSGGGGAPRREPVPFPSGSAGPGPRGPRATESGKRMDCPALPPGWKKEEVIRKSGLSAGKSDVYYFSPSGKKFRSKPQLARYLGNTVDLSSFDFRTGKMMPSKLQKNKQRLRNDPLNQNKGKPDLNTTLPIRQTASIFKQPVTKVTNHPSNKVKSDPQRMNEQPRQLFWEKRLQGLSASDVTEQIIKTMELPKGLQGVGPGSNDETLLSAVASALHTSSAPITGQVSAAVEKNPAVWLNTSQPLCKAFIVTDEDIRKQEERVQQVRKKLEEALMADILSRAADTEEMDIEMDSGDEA
# UHRF1 ctr MBD2: counter-screen for MBD2 inhibitors: human UHRF1 methylated DNA binding inhibitors | UHRF1 binding to methylated oligonucleotide, TR-FRET | AID 720530 | 1,000 tested, 25% active | inhibition, % at 4.4 µM | shares compounds with MBD2 inh;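 also: UHRF1 SRA domain binding a labeled hemimethylated CpG hairpin DNA; 0% = vehicle only and 100% = reference inhibitor with vehicle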
# MBD2 DBD conf: MBD2-DBD methyl-DNA binding inhibition, TR-FRET confirmation | shares compounds with MBD2 inh | TR-FRET MBD2-DBD binding to methylated oligonucleotide | inhibition, % at 4.4 µM | 1,000 tested, 26% active | AID 720531; in the data active = inhibition above about 14%
# Numbers without * were called inactive; / = no result given. Most compounds without a hit are left out; they make up all but 1.6% or so of the library. Rule as the data show it, unless noted: active = inhibition above about 21%; inactive = the rest.
SMILES,UHRF1 binding,TDP2 absorb,LEDGF integ inh,MBD2 inh,UHRF1 ctr MBD2,MBD2 DBD conf
COc1ccccc1NC(=O)Nc1ccc(CC#N)cc1,-2,-2,1,60*,8,2
CC(C)N1CCCCC(NC(=O)c2cccs2)C1=O (configuration not stated),5,-1,-3,5,/,/
O=C(NNC(=O)c1ccccc1F)c1cccc(-n2cccc2)c1,46*,0,7,24*,46*,34*
Cc1[nH]c2ccccc2c1CC(=O)Nc1ccc(N(C)c2cccnc2)c(-c2ccc(F)c(F)c2)c1,0,3,-5,3,/,/
O=C(NCc1ccco1)C(=O)NCC1OCCCN1S(=O)(=O)c1ccc(Cl)cc1 (configuration not stated),0,4,-1,0,/,/
Cn1cc(C[C@H](NC(=O)OC(C)(C)C)C(=O)N[C@@H](CO)Cc2ccccc2)c2ccccc21,2,-5,1,26*,7,2
COc1cc2nc(NCCCN3CCN(C)CC3)n3nc(-c4ccccc4)nc3c2cc1OC,49*,-6,7,48*,41*,42*
Cc1[nH]ccc(=O)c1OCc1ccccc1,0,0,1,2,/,/
CCSc1nc(O)c(Cc2ccccc2)c(=O)[nH]1,14,0,-1,13*,4,6
CCOC(=O)[C@@]12CCCC3=C1N(CCC3)C(=O)[C@H]2CC(=O)NCc1cccc(C(F)(F)F)c1,-2,5,0,-6,/,/
COc1ccc(CCNCC(O)COc2cccc(C)c2)cc1OC (configuration not stated),2,-5,-4,-2,/,/
CCCCNC(=O)C[C@H]1C[C@@]2(C(=O)OC)C(=C[C@H](C3CCCC3)O[C@@H]2C)N(Cc2ccco2)C1=O,-1,-12,5,-8,/,/
Cc1ccc(Cn2c(N3CCNCC3)nc3c2c(=O)[nH]c(=O)n3C)cc1,2,-8,-7,-2,/,/
COc1ccc(S(=O)(=O)N2CCN(C(=O)c3cc4c(s3)CCC4)CC2)cc1,46*,-6,7,22*,46*,43*
COc1ccc(N(C)S(=O)(=O)c2cccc(C(=O)OCC(=O)N(C)c3ccccc3)c2)cc1,-2,5,-2,16*,9,4
COC(=O)Cc1ccc(NC(=S)NCCCN2CCOCC2)cc1,5,2,-5,-2,/,/
O=C(CCc1ccccc1)N[C@H]1[C@H](OCc2ccccc2)CCC[C@@]12C(=O)N(Cc1ccccc1)c1ccc(-c3ccsc3)cc12,17,3,2,15*,15,9
C=CCN1C(=O)[C@H](CC(=O)NCc2ccccc2)[C@@]2(C(=O)OCC)CCCC=C12,0,0,-3,-8,/,/
COc1ccc(CCNC(=O)c2cc(-c3ccco3)nc3ccccc23)cc1,21*,-7,9,17*,15,11
CC12CCC(=O)N1C(C(=O)Nc1ccc(Br)cc1Cl)CS2 (configuration not stated),-3,-9,-1,-5,/,/
COc1cccc(-n2cc(CN(C)C(=O)C3CCC(=O)N(C4CC4)C3)cn2)c1 (configuration not stated),-1,-4,-1,-1,/,/
COc1cc2c(NCCCCCO)ncnc2c(OC)c1OC,1,1,1,0,/,/
O=C(CCl)Nc1cccc(S(=O)(=O)NC2=NCCCCC2)c1,-3,4,-1,-3,/,/
COC(=O)c1cc(C(=O)OCC(=O)NC(=O)NCc2ccccc2)cc([N+](=O)[O-])c1,19,2,-1,17*,4,2
Cc1c(C(N)=O)cc([N+](=O)[O-])cc1[N+](=O)[O-],23*,-7,2,17*,5,2
SMILES,UHRF1 binding,TDP2 absorb,LEDGF integ inh,MBD2 inh,UHRF1 ctr MBD2,MBD2 DBD conf
CC1(c2nnnn2Cc2ccccc2)CCC(=O)N1CCc1ccccc1F (configuration not stated),22*,-11,-3,15*,13,6
O=C(/C=C/c1ccc(O)c([N+](=O)[O-])c1)c1ccc2ccccc2c1,0,-4,3,44*,4,-1
O=C(Nc1nc(-c2cc(Cl)sc2Cl)cs1)c1cccs1,-1,1,-1,7,/,/
COc1ccccc1NC(=O)COC(=O)c1cc2c(s1)CCC2,5,-2,5,-4,/,/
COc1ccc2c(=O)c3c(=O)n(-c4ccccc4)c(-c4ccc(C)cc4)nc3oc2c1,11,11,-1,19*,18,68*
CCOc1ccc(C(=O)N2CCN(CC(=O)N3CCCC3)CC2)cc1OCC,22*,8,-1,16*,5,1
Cc1ccc(C(=O)NCC(=O)NC2CCC(C)CC2)s1 (configuration not stated),-1,4,0,98*,4,1
CN(C)c1ccc(/C=C/C(=O)c2ccccc2)cc1[N+](=O)[O-],-5,-10,1,-4,/,/
O=C(CCc1ccccc1)N[C@H]1[C@@H](OC(=O)c2cccnc2)CCC[C@]12C(=O)N(Cc1ccccc1)c1ccccc12,18,1,3,17*,9,8
COC(=O)c1ccccc1NC(=O)CSc1nnnn1CC(=O)O,-2,-4,4,-5,/,/
C=C(C)Cn1c(COc2ccccc2)nnc1SCC(=O)O,0,3,2,15*,4,3
COc1ccc(-c2cc(C(=O)OCC(=O)c3c(N)n(C)c(=O)n(C)c3=O)c3ccccc3n2)cc1,1,6,1,-2,/,/
Cc1[nH]c2ccccc2c1SCC(=O)N1CCOCC1,0,6,0,2,/,/
Cc1cccc(N2CC(C(=O)Nc3cccc(S(=O)(=O)N4CCCCC4)c3)CC2=O)c1C (configuration not stated),4,-15,0,81*,4,1
COc1cc(Cl)c(C)cc1NC(=O)CN1CCN(C(=O)c2cccs2)CC1,0,-2,5,-4,/,/
O=C(Cc1coc2cc3c(cc12)CCC3)OCc1cc(=O)n2c(n1)sc1ccccc12,16,6,6,16*,19,14*
O=C(CCc1c[nH]c2ccccc12)Nc1ccc(Oc2cccnc2)cc1,-1,0,-6,-3,/,/
CC(=O)OCCNc1cc(N2CCN(C)CC2)c2noc3c2c1C(=O)c1ccccc1-3,36*,-1,-6,20*,25*,11
